# In ChEMBL document CHEMBL2163221, “Discovery of a potential anti-ischemic stroke agent: 3-pentylbenzo[c]thiophen-1(3H)-one” (J Med Chem, 2012):
# Calls of active or inactive are those of the source. No cut-off for these calls is given here.
# Columns and labels:
# Platelet [1] = experiment: Inhibition of arachidonic acid-induced platelet aggregation in rabbit platelet rich plasma by Born's turbidimetric method; assay type: functional; conditions: Oryctolagus cuniculus
# Procedure, shortened: (§1)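 Rabbit carotid blood in 3.8% sodium citrate (9:1); PRP by 500g spin for 10 min, PPP by a further 3000g spin for 10 min. PRP was preincubated in duplicate for 5 min at 37 °C with vehicle or agent (0.1, 0.2, 0.4, 0.8, 1.6 mM). Aggregation was triggered by ADP (10 μM final) or AA (1 mM), and maximal light transmission was read within 5 min, within 3 h of collection. Inhibition % = 100 × (1 − treated/control); IC50 was calculated.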
# Platelet [2] = experiment: Inhibition of adenosine diphosphate-induced platelet aggregation in rabbit platelet rich plasma by Born's turbidimetric method; assay type: functional; conditions: Oryctolagus cuniculus; procedure, shortened: as §1
# Rattus norvegicus [3] = experiment: Anticerebral ischemic activity in Sprague-Dawley rat middle cerebral artery occlusion model assessed as reduction of water content in brain at 30 mg/kg, ig for 7 consecutive days; assay type: functional, organism-based; set-up: dose 30 mg/kg
# Procedure, shortened: (§2)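 Rats given oral saline-vehicle pretreatment for 7 days underwent 2 h suture MCAO plus reperfusion. At 24 h the animals were decapitated and brains weighed wet, then dried at 105 °C for 24 h. Water % = (wet − dry)/wet × 100; n = 6/group.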
# Plasma = experiment: Anticoagulant activity in rabbit plasma assessed as length of activated partial thromboplastin time; assay type: functional, cell-free; conditions: Oryctolagus cuniculus
# Platelet [4] = experiment: Inhibition of adenosine diphosphate-induced platelet aggregation in rabbit platelet rich plasma at 0.1 mM by Born's turbidimetric method; assay type: functional; conditions: Oryctolagus cuniculus; procedure, shortened: as §1
# Platelet [5] = experiment: Inhibition of arachidonic acid-induced platelet aggregation in rabbit platelet rich plasma at 0.1 mM by Born's turbidimetric method; assay type: functional; conditions: Oryctolagus cuniculus; procedure, shortened: as §1
# Rattus norvegicus [6] = experiment: Antioxidant activity in Sprague-Dawley rat middle cerebral artery occlusion model assessed as decrease in malondialdehyde level in brain at 90 mg/kg, ig for 7 consecutive days; assay type: functional; set-up: scale not given: the % may be the effect or the level left; conditions: route intragastric
# Procedure, shortened: (§3)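 Rats pretreated orally in saline for 7 days underwent 2 h MCAO with reperfusion. At 24 h brains were removed, rinsed in cold 0.9% saline, blotted and stored at −70 °C. After protein quantification, GSH, SOD activity and MDA were measured with commercial kits; n = 12/group.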
# Rattus norvegicus [7] = experiment: Antioxidant activity in Sprague-Dawley rat middle cerebral artery occlusion model assessed as decrease in malondialdehyde level in brain at 30 mg/kg, ig for 7 consecutive days; assay type: functional; set-up: scale not given: the % may be the effect or the level left; conditions: route intragastric; procedure, shortened: as §3
# Rattus norvegicus [8] = experiment: Antioxidant activity in Sprague-Dawley rat middle cerebral artery occlusion model assessed as increase in superoxide dismutase activity at 90 mg/kg, ig for 7 consecutive days; assay type: functional; conditions: route intragastric; procedure, shortened: as §3
# Rattus norvegicus [9] = experiment: Antioxidant activity in Sprague-Dawley rat middle cerebral artery occlusion model assessed as increase in superoxide dismutase activity at 30 mg/kg, ig for 7 consecutive days; assay type: functional; conditions: route intragastric; procedure, shortened: as §3
# Rattus norvegicus [10] = experiment: Antioxidant activity in Sprague-Dawley rat middle cerebral artery occlusion model assessed as increase in glutathione level in brain at 90 mg/kg, ig for 7 consecutive days; assay type: functional; conditions: route intragastric; procedure, shortened: as §3
# Rattus norvegicus [11] = experiment: Anticerebral ischemic activity in Sprague-Dawley rat middle cerebral artery occlusion model assessed as reduction in loss of hippocampal neurons at 90 mg/kg, ig for 7 consecutive days by hematoxylin-eosin staining; assay type: functional, organism-based; set-up: dose 90 mg/kg
# Procedure, shortened: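 Rats dosed ig in saline for 7 days before 2 h MCAO/reperfusion. Brain tissue sections from the ischemic side were stained with hematoxylin–eosin and examined at ×200 for hippocampal neuron loss; n = 6/group.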
# Rattus norvegicus [12] = experiment: Anticerebral ischemic activity in Sprague-Dawley rat middle cerebral artery occlusion model assessed as reduction of water content in brain at 90 mg/kg, ig for 7 consecutive days; assay type: functional, organism-based; set-up: dose 90 mg/kg; procedure, shortened: as §2
# Rattus norvegicus [13] = experiment: Anticerebral ischemic activity in Sprague-Dawley rat middle cerebral artery occlusion model assessed as reduction in infarct size in brain at 90 mg/kg, ig for 7 consecutive days by TTC assay; assay type: functional; set-up: scale not given: the % may be the effect or the level left; conditions: route intragastric
# Procedure, shortened: (§4)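 SD rats, chloral hydrate 350 mg/kg ip anaesthesia; right MCA occluded 2 h by silicone-tipped 4-0 nylon filament via ECA into ICA (>80% CBF drop by laser Doppler, 37 ± 0.5 °C), then reperfusion. Dosed in normal saline orally daily 7 days before ischemia. At 24 h, 2-mm coronal slices stained 2% TTC 30 min 37 °C; infarct area as % of whole brain; n = 6.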
# Rattus norvegicus [14] = experiment: Anticerebral ischemic activity in Sprague-Dawley rat middle cerebral artery occlusion model assessed as reduction in infarct size in brain at 30 mg/kg, ig for 7 consecutive days by TTC assay; assay type: functional; set-up: scale not given: the % may be the effect or the level left; conditions: route intragastric; procedure, shortened: as §4
# Rattus norvegicus [15] = experiment: Anticerebral ischemic activity in Sprague-Dawley rat middle cerebral artery occlusion model assessed as reduction in neurological deficit score at 90 mg/kg, ig for 7 consecutive days by Longa's method; assay type: functional; set-up: scale not given: the % may be the effect or the level left; conditions: route intragastric
# Procedure, shortened: (§5)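 SD rats were dosed orally in normal saline for 7 days before ischemia (n = 12/group). They were anesthetized ip with 350 mg/kg chloral hydrate and given MCAO with a silicone-tipped 4-0 nylon suture for 2 h, then reperfusion. Occlusion was confirmed as >80% CBF drop by laser Doppler, with core temperature held at 37 °C. Deficits were scored blinded by modified Longa's method 24 h after reperfusion.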
# Rattus norvegicus [16] = experiment: Anticerebral ischemic activity in Sprague-Dawley rat middle cerebral artery occlusion model assessed as reduction in neurological deficit score at 30 mg/kg, ig for 7 consecutive days by Longa's method; assay type: functional; set-up: scale not given: the % may be the effect or the level left; conditions: route intragastric; procedure, shortened: as §5
# PC-12 [17] = experiment: Antioxidant activity in rat PC12 cells assessed as inhibition of hydroxyl radical-induced cytotoxicity at 10 uM treated for 2 hrs prior to H2O2/Fe+ challenge measured after 1 hr by MTT assay (reference value: 61.95%); assay type: functional; set-up: scale not given: the % may be the effect or the level left
# PC-12 [18] = experiment: Antioxidant activity in rat PC12 cells assessed as inhibition of hydrogen peroxide induced cytotoxicity at 10 uM treated for 2 hrs prior to H2O2 challenge measured after 1 hr by MTT assay (reference value: 52.45%); assay type: functional; set-up: scale not given: the % may be the effect or the level left
# Rattus norvegicus [19] = experiment: Antithrombotic activity in Sprague-Dawley rat arteriovenous shunt model assessed as reduction of thrombus dry weight at 90 mg/kg, po qd for 5 consecutive days; assay type: functional; set-up: scale not given: the % may be the effect or the level left
# Procedure, shortened: (§6)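 Male SD rats were dosed by gavage in saline daily for 5 days (n = 12/group). An A-V shunt linked the right carotid artery to the left jugular vein: a saline-filled 14 cm polyethylene tube holding 6 cm of four braided silk threads. After 15 min of flow, the threads were weighed wet, then dried 6 h at room temperature and reweighed, less the pre-experiment thread weight.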
# Rattus norvegicus [20] = experiment: Antithrombotic activity in Sprague-Dawley rat arteriovenous shunt model assessed as reduction of thrombus dry weight at 30 mg/kg, po qd for 5 consecutive days; assay type: functional; set-up: scale not given: the % may be the effect or the level left; procedure, shortened: as §6
# Rattus norvegicus [21] = experiment: Antithrombotic activity in Sprague-Dawley rat arteriovenous shunt model assessed as reduction of thrombus wet weight at 90 mg/kg, po qd for 5 consecutive days; assay type: functional; set-up: scale not given: the % may be the effect or the level left; procedure, shortened: as §6
# Rattus norvegicus [22] = experiment: Antithrombotic activity in Sprague-Dawley rat arteriovenous shunt model assessed as reduction of thrombus wet weight at 30 mg/kg, po qd for 5 consecutive days; assay type: functional; set-up: scale not given: the % may be the effect or the level left; procedure, shortened: as §6
# Platelet [23] = experiment: Ratio of 3-nbutylphthalide to compound for arachidonic acid-induced platelet aggregation in rabbit platelet rich plasma at 0.1 mM; assay type: functional, Oryctolagus cuniculus
# Platelet [24] = experiment: Ratio of 3-nbutylphthalide to compound for adenosine diphosphate-induced platelet aggregation in rabbit platelet rich plasma at 0.1 mM; assay type: functional, Oryctolagus cuniculus
# Platelet [25] = experiment: Ratio of edaravone to compound for adenosine diphosphate-induced platelet aggregation in rabbit platelet rich plasma at 0.1 mM; assay type: functional, Oryctolagus cuniculus
# Platelet [26] = experiment: Ratio of aspirin to compound for adenosine diphosphate-induced platelet aggregation in rabbit platelet rich plasma at 0.1 mM; assay type: functional, Oryctolagus cuniculus
# Rattus norvegicus [27] = experiment: Antioxidant activity in Sprague-Dawley rat middle cerebral artery occlusion model assessed as decrease in malondialdehyde level in brain at 3 mg/kg, ig for 7 consecutive days; assay type: functional; set-up: scale not given: the % may be the effect or the level left; conditions: route intragastric; procedure, shortened: as §3
# Rattus norvegicus [28] = experiment: Antioxidant activity in Sprague-Dawley rat middle cerebral artery occlusion model assessed as increase in superoxide dismutase activity at 3 mg/kg, ig for 7 consecutive days; assay type: functional; conditions: route intragastric; procedure, shortened: as §3
# Rattus norvegicus [29] = experiment: Antioxidant activity in Sprague-Dawley rat middle cerebral artery occlusion model assessed as increase in glutathione level in brain at 3 mg/kg, ig for 7 consecutive days; assay type: functional; conditions: route intragastric; procedure, shortened: as §3
# Rattus norvegicus [30] = experiment: Anticerebral ischemic activity in Sprague-Dawley rat middle cerebral artery occlusion model assessed as reduction of water content in brain at 3 mg/kg, ig for 7 consecutive days; assay type: functional, organism-based; set-up: dose 3 mg/kg; procedure, shortened: as §2
# Rattus norvegicus [31] = experiment: Anticerebral ischemic activity in Sprague-Dawley rat middle cerebral artery occlusion model assessed as reduction in infarct size in brain at 3 mg/kg, ig for 7 consecutive days by TTC assay; assay type: functional; set-up: scale not given: the % may be the effect or the level left; conditions: route intragastric; procedure, shortened: as §4
# Rattus norvegicus [32] = experiment: Anticerebral ischemic activity in Sprague-Dawley rat middle cerebral artery occlusion model assessed as reduction in neurological deficit score at 3 mg/kg, ig for 7 consecutive days by Longa's method; assay type: functional; set-up: scale not given: the % may be the effect or the level left; conditions: route intragastric; procedure, shortened: as §5
# Rattus norvegicus [33] = experiment: Antithrombotic activity in Sprague-Dawley rat arteriovenous shunt model assessed as reduction of thrombus dry weight at 3 mg/kg, po qd for 5 consecutive days; assay type: functional; set-up: scale not given: the % may be the effect or the level left; procedure, shortened: as §6
# Rattus norvegicus [34] = experiment: Antithrombotic activity in Sprague-Dawley rat arteriovenous shunt model assessed as reduction of thrombus wet weight at 3 mg/kg, po qd for 5 consecutive days; assay type: functional; set-up: scale not given: the % may be the effect or the level left; procedure, shortened: as §6
smiles,measurement,setting,value
CCCC1SC(=O)c2ccccc21 (racemic),IC50,Platelet [1],400 µM
same,IC50,Platelet [2],> 1000 µM
O=C1SC(Cc2ccccc2)c2ccccc21 (racemic),IC50,Platelet [1],> 1000 µM
same,IC50,Platelet [2],> 1000 µM
CCCCCCCC1SC(=O)c2ccccc21 (racemic),IC50,Platelet [1],> 1000 µM
same,IC50,Platelet [2],720 µM
CCCCCC1SC(=O)c2ccccc21 (racemic),Activity,Rattus norvegicus [3],inactive
same,Activity,Plasma,inactive
same,inhibition at 100 µM,Platelet [4],15.6%
same,inhibition at 100 µM,Platelet [5],35.2%
same,Activity,Rattus norvegicus [6],40.9%
same,Activity,Rattus norvegicus [7],23.66%
same,Activity,Rattus norvegicus [8],39.77%
same,Activity,Rattus norvegicus [9],25.87%
same,Activity,Rattus norvegicus [10],82.67%
same,Activity,Rattus norvegicus [11],Active
same,Activity,Rattus norvegicus [12],Active
same,Activity,Rattus norvegicus [13],59.62%
same,Activity,Rattus norvegicus [14],35.5%
same,Activity,Rattus norvegicus [15],37.45%
same,Activity,Rattus norvegicus [16],25.09%
same,Activity,PC-12 [17],86.08%
same,Activity,PC-12 [18],77.23%
same,Activity,Rattus norvegicus [19],43.33%
same,Activity,Rattus norvegicus [20],32.85%
same,Activity,Rattus norvegicus [21],39.7%
same,Activity,Rattus norvegicus [22],27.35%
same,Ratio,Platelet [23],2.02
same,Ratio,Platelet [24],1.65
same,IC50,Platelet [1],210 µM
same,IC50,Platelet [2],420 µM
same,Ratio,Platelet [25],1.36
same,Ratio,Platelet [26],1.45
CC1=NN(c2ccccc2)C(=O)C1 [EDARAVONE],Activity,Plasma,inactive
same,inhibition at 100 µM,Platelet [4],11.5%
same,inhibition at 100 µM,Platelet [5],36.1%
same,Activity,Rattus norvegicus [27],28.52%
same,Activity,Rattus norvegicus [28],34.2%
same,Activity,Rattus norvegicus [29],58.33%
same,Activity,Rattus norvegicus [30],Active
same,Activity,Rattus norvegicus [31],37.31%
same,Activity,Rattus norvegicus [32],34.46%
same,Activity,PC-12 [17],83.3%
same,Activity,PC-12 [18],78.05%
same,Activity,Rattus norvegicus [33],30.08%
same,Activity,Rattus norvegicus [34],36.14%
same,IC50,Platelet [1],250 µM
same,IC50,Platelet [2],850 µM
